Experimental data from ChEMBL document CHEMBL1121475, “Inhibitors of indoleethylamine N-methyltransferase. Derivatives of 3-methyl-2-thiazolidinimine. In vitro, in vivo, and metabolic studies” (J Med Chem, 1980).

Experiments:
[1] = system: Oryctolagus cuniculus; experiment: Evaluation of formation of 3-Methyl-thiazolidin-2-ylideneamine from the radiolabeled compound, orally administered, from rabbit 1,2 lung was analyzed by Gas-liquid chromatographic analysis; type: ADME, organism-based; settings: in vivo, po
Outline: (§1)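 Rabbit 1 was given [14C]-labelled parent amide, 100 mg/kg (204.6 dpm/μg), orally by gavage and killed 2 h later. Urine (0-2 h), blood, liver, lung and kidney were collected. Samples were extracted, trimethylsilylated with BSA/pyridine at 70 °C for 12-16 h, and run by GLC on 3% OV-210 at 95 °C against the internal standard 3-ethyl-2-thiazolidinimine. Output is % of radioactivity present as the metabolite, mean of two determinations.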

[2] = target: Indolethylamine N-methyltransferase (Homo sapiens) (UniProt O95050); experiment: In vitro evaluation of Indoleethylamine-N-methyltransferase in human lung preparations for the ability to inhibit conversion of N-methyltryptamine (NMT) to N,N-dimethyltryptamine (DMT) at dose 2.5 ug/mL; type: tissue-based
Outline: (§2)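 Human lung INMT was taken from the 50000g supernatant, cut with 40-60% ammonium sulfate, dialysed and purified on Sephadex G-150. The reaction contained 0.007 M N-methyltryptamine stock, S-[methyl-14C]adenosylmethionine and potassium phosphate, pH 7.9, in 0.105 mL, run 90 min at 37 °C. It was stopped with borate at pH 10. [14C]DMT was extracted into isoamyl alcohol and counted by scintillation.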

[3] = system: Indolethylamine N-methyltransferase (Oryctolagus cuniculus); experiment: In vivo evaluation of specific activity against rabbit lung Indoleethylamine-N-methyltransferase at intravenous dose of 5 mg/kg
[4] = system: Oryctolagus cuniculus; experiment: 200 mg/kg of [14C]- radiolabeled compound was orally administered in rabbit4, and radioactivity content in urine was estimated at; settings: rabbit, in vivo, po
[5] = system: Oryctolagus cuniculus; experiment: 100 mg/kg of [14C]- radiolabeled compound was orally administered in rabbit3, and radioactivity content in feces was estimated at 0-48 hr; settings: rabbit, in vivo, po
[6] = system: Indolethylamine N-methyltransferase (Oryctolagus cuniculus); experiment: In vivo evaluation of specific activity against rabbit lung Indoleethylamine-N-methyltransferase at oral dose of 25 mg/kg
[7] = target: Indolethylamine N-methyltransferase (Homo sapiens) (UniProt O95050); experiment: In vitro evaluation of Indoleethylamine-N-methyltransferase in human lung preparations for ability to inhibit conversion of N-methyltryptamine (NMT) to N,N-dimethyltryptamine (DMT) at dose 25 ug/mL; type: tissue-based; outline: as §2
[8] = system: Oryctolagus cuniculus; experiment: Radioactivity measurements were performed following oral administration of the 100 mg/kg in rabbit 5 after 2 hr lung; type: ADME, organism-based; parameters: dose 100 mg/kg, route oral; settings: in vivo
Outline: (§3)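 Male rabbits (900-1060 g) received [14C]-labelled parent amide, 100 mg/kg (251.7 dpm/μg, pH about 4.5), by gavage. At 2 or 6 h they were killed by air injection into the ear vein. Blood was drawn by cardiac puncture; brain and lung were homogenized in water (1 g = 10 mL). Radioactivity is expressed as μg equivalents of parent per g or mL.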

[9] = system: Oryctolagus cuniculus; experiment: Radioactivity measurements were performed following oral administration of the 100 mg/kg in rabbit 5 after 2 hr brain; type: ADME, organism-based; parameters: dose 100 mg/kg, route oral; settings: in vivo; outline: as §3
[10] = system: Oryctolagus cuniculus; experiment: Evaluation of formation of 3-Methyl-thiazolidin-2-ylideneamine from the radiolabeled compound, orally administered, from rabbit 4 urine was analyzed at 0-2 hr by Gas-liquid chromatographic analysis; type: ADME, organism-based; settings: in vivo, po, in the assay text read “0-24 hr” for “0-2 hr”
Outline: (§4)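 Rabbits 3 (single 100 mg/kg) and 4 (two 100 mg/kg doses 2 h apart) were gavaged with [14C]-labelled parent amide (204.6 dpm/μg). They were not killed; urine was collected 0-24 h. The metabolite was quantified by GLC of trimethylsilylated extracts against an internal-standard peak-height-ratio curve. Results are given as % of urinary radioactivity or % of administered dose, mean of two determinations.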

[11] = system: Oryctolagus cuniculus; experiment: Percent of 3-Methyl-thiazolidin-2-ylideneamine as administered dose was reported in rabbit 2; type: ADME, organism-based; settings: in vivo
[12] = system: Oryctolagus cuniculus; experiment: 100 mg/kg of [14C]- radiolabeled compound was orally administered in rabbit3, and radioactivity content in urine was estimated at total hours; settings: rabbit, in vivo, po
[13] = system: Oryctolagus cuniculus; experiment: Evaluation of formation of 3-Methyl-thiazolidin-2-ylideneamine from the radiolabeled compound, orally administered, from rabbit 3 urine was analyzed at 0-2 hr by Gas-liquid chromatographic analysis; type: ADME, organism-based; settings: in vivo, po, in the assay text read “0-24 hr” for “0-2 hr”; outline: as §4
[14] = system: Oryctolagus cuniculus; experiment: 100 mg/kg of [14C]- radiolabeled compound was orally administered in rabbit1, and radioactivity content in urine was estimated at 0-2 hr; settings: rabbit, in vivo, po
[15] = system: Oryctolagus cuniculus; experiment: 200 mg/kg of [14C]- radiolabeled compound was orally administered in rabbit4, and radioactivity content in urine was estimated at 24-48 h; settings: rabbit, in vivo, po
[16] = system: Oryctolagus cuniculus; experiment: Evaluation of formation of 3-Methyl-thiazolidin-2-ylideneamine from the radiolabeled compound, orally administered, from rabbit 1,2 kidney was analyzed by Gas-liquid chromatographic analysis; type: ADME, organism-based; settings: in vivo, po; outline: as §1
[17] = system: Oryctolagus cuniculus; experiment: Evaluation of formation of 3-Methyl-thiazolidin-2-ylideneamine from the radiolabeled compound, orally administered, from rabbit 1,2 plasma was analyzed by Gas-liquid chromatographic analysis; type: ADME, organism-based; settings: in vivo, po; outline: as §1
[18] = system: Oryctolagus cuniculus; experiment: Percent of 3-Methyl-thiazolidin-2-ylideneamine as administered dose was reported in rabbit 3 by Gas-liquid chromatographic analysis; type: ADME, organism-based; settings: in vivo; outline: as §4
[19] = system: Oryctolagus cuniculus; experiment: 100 mg/kg of [14C]- radiolabeled compound was orally (gavage) injected in rabbit1plasma, and radioactivity content in feces was estimated; type: ADME, organism-based; settings: rabbit, in vivo, po
Outline: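 Rabbit given 100 mg/kg [14C]-labelled drug by gavage, 204.6 dpm/μg, in water/0.1 N HCl at 6.66 mg/mL. Rabbit 1 was killed at 2 h and liver, lung, kidney and blood taken; tissue values are μg equivalents/g and tissue:plasma ratio. Rabbit 3 was kept for urine (0-24, 24-48, 48-72 h) and feces (0-48 h), expressed as % of dose.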

[20] = system: Oryctolagus cuniculus; experiment: Percent of 3-Methyl-thiazolidin-2-ylideneamine as administered dose was reported in rabbit 4 by Gas-liquid chromatographic analysis; type: ADME, organism-based; settings: in vivo; outline: as §4
[21] = system: Indolethylamine N-methyltransferase (Oryctolagus cuniculus); experiment: Compound tested for inhibitory activity against rabbit lung Indoleethylamine-N-methyltransferase at 5 mg/kg intravenously*p< 0.05
[22] = Dose that causes approximately 50% lethality in mice, when given perorally; type: ADME, organism-based; settings: mouse, in vivo, po
Outline: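 Mice in groups of one to three were dosed orally. Deaths were scored on day 7 after dosing, and the LD50 was obtained by graphical interpolation.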

[23] = system: Oryctolagus cuniculus; experiment: 200 mg/kg of [14C]- radiolabeled compound was orally administered in rabbit4, and radioactivity content in urine was estimated at 48-72 h; settings: rabbit, in vivo, po
[24] = system: Oryctolagus cuniculus; experiment: Radioactivity measurements were performed following oral administration of the 100 mg/kg in rabbit 8 after 6 hr in plasma; type: ADME, organism-based; parameters: dose 100 mg/kg, route oral; settings: in vivo; outline: as §3

Indolethylamine N-methyltransferase (Homo sapiens), sequence (O95050 whole entry): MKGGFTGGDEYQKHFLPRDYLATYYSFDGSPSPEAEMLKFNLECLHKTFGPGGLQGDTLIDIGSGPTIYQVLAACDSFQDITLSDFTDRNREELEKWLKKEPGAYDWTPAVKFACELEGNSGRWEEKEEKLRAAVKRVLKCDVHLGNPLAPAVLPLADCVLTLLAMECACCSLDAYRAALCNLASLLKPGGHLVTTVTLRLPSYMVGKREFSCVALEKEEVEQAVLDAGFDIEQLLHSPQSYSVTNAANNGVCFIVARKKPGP

Question: Which results are given for `CN1CCS/C1=N\C(=O)CCC(=O)/N=C1/SCCN1C`?
Answer: Radioactivity [1]: 92.9%; inhibition [2]: 74%; Specific activity [3]: 37000 dpm; Administered dose [4]: 87.1%; Administered dose [5]: 3.8%; Specific activity [6]: 14100 dpm; inhibition [7]: 12%; Radioactivity level [8]: 36.4 µg/g; Radioactivity level [9]: 17.8 µg/g; Radioactivity [10]: 48.7%; Administered dose [11]: 10.8%; Administered dose [12]: 86.9%; Radioactivity [13]: 51.3%; Administered dose [14]: 48.8%; Administered dose [15]: 0.8%; Radioactivity [16]: 72.8%; Radioactivity [17]: 26.5%; Administered dose [18]: 41.2%; Plasma concentration [19]: 23.5 µg/g; Administered dose [20]: 41.3%; inhibition [21]: 64%; LD50 [22]: 1460 mg/kg; Administered dose [23]: 0.1%; Radioactivity level [24]: 4 µg/mL
